Test results published in ChEMBL document CHEMBL3046507, “Synthesis and herbicidal activities of novel 3-N-substituted amino-6-methyl-4-(3-trifluoromethylphenyl)pyridazine derivatives” (2008).

Columns and labels:
Amaranthus retroflexus [1] = assay: Herbicidal activity against Amaranthus retroflexus assessed as inhibition of fresh plant weight at 750 g/ha using postemergence protocol measured after 24 days under green house conditions; details: post-emergence
[2] = test system: Brassica rapa subsp. oleifera; assay: Herbicidal activity against Brassica rapa subsp. oleifera assessed as inhibition of fresh plant weight at 750 g/ha using preemergence protocol measured after 24 days under green house conditions; details: pre-emergence
[3] = test system: Brassica rapa subsp. oleifera; assay: Herbicidal activity against Brassica rapa subsp. oleifera assessed as inhibition of fresh plant weight at 750 g/ha using postemergence protocol measured after 24 days under green house conditions; details: post-emergence
Spirodela polyrhiza [4] = assay: Inhibition of chlorophyll in Spirodela polyrhiza fronds at 10 ug/mL using light intensity of 45 uE/m2/s measured after 7 days; assay type: functional; details: 168 h
In short: (§1)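 Giant duckweed assay. Compound in DMF dropped onto filter paper, solvent evaporated 15 min, paper placed in flask with 15 mL fresh medium and shaken >10 min. 10 fronds inoculated per flask and grown 7 days at 23-26 °C, 16 h light/8 h dark, ca. 45 µE m^-2 s^-1. DMF plus medium served as control. Chl extracted in 96% ethanol overnight at 4 °C; OD read at 665 and 649 nm; content expressed as percent of control.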

Echinochloa crus-galli [5] = assay: Herbicidal activity against Echinochloa crus-galli (barnyard grass) assessed as inhibition of fresh plant weight at 750 g/ha using preemergence protocol measured after 24 days under green house conditions; details: pre-emergence
Digitaria [6] = assay: Herbicidal activity against Digitaria adscendens assessed as inhibition of fresh plant weight at 750 g/ha using postemergence protocol measured after 24 days under green house conditions; details: in Digitaria adscendens, post-emergence
Digitaria [7] = assay: Herbicidal activity against Digitaria adscendens assessed as inhibition of fresh plant weight at 750 g/ha using preemergence protocol measured after 24 days under green house conditions; details: in Digitaria adscendens, pre-emergence
Spirodela polyrhiza [8] = assay: Inhibition of chlorophyll in Spirodela polyrhiza fronds at 1 ug/mL using light intensity of 45 uE/m2/s measured after 7 days; assay type: functional; details: 168 h
In short: as §1

Amaranthus retroflexus [9] = assay: Herbicidal activity against Amaranthus retroflexus assessed as inhibition of fresh plant weight at 750 g/ha using preemergence protocol measured after 24 days under green house conditions; details: pre-emergence
Echinochloa crus-galli [10] = assay: Herbicidal activity against Echinochloa crus-galli (barnyard grass) assessed as inhibition of fresh plant weight at 750 g/ha using postemergence protocol measured after 24 days under green house conditions; details: post-emergence

Row | SMILES | inhibition at 750 g/ha (Amaranthus retroflexus [1]) | inhibition at 750 g/ha [2] | inhibition at 750 g/ha [3] | inhibition at 10 µg/mL (Spirodela polyrhiza [4]) | inhibition at 750 g/ha (Echinochloa crus-galli [5]) | inhibition at 750 g/ha (Digitaria [6]) | inhibition at 750 g/ha (Digitaria [7]) | inhibition at 1 µg/mL (Spirodela polyrhiza [8]) | inhibition at 750 g/ha (Amaranthus retroflexus [9]) | inhibition at 750 g/ha (Echinochloa crus-galli [10])
1 | Cc1cc(-c2cccc(C(F)(F)F)c2)c(NCc2ccc(Cl)cc2)nn1 | 44% | 7% | 27% | 85% | 9% | 18% | 0% | 25% | 3% | 15%
2 | Cc1cc(-c2cccc(C(F)(F)F)c2)c(NCc2ccccc2Cl)nn1 | 33% | 0% | 34% | 90% | 3% | 29% | 1% | 73% | 36% | 26%
3 | Cc1cc(-c2cccc(C(F)(F)F)c2)c(NC(C)c2ccccc2)nn1 (stereo not given) | 7% | 12% | 0% | 63% | 10% | 54% | 12% | 31% | 10% | 43%
4 | Cc1cc(-c2cccc(C(F)(F)F)c2)c(NC(C)c2ccc(F)cc2)nn1 (stereo not given) | 1% | 13% | 0% | 79% | 14% | 57% | 28% | 47% | 1% | 0%
5 | Cc1cc(-c2cccc(C(F)(F)F)c2)c(NC(C)c2ccc(Cl)cc2)nn1 (stereo not given) | 17% | 2% | 8% | 23% | 13% | 67% | 11% | 15% | 16% | 27%
6 | Cc1cc(-c2cccc(C(F)(F)F)c2)c(NCCc2ccccc2)nn1 | 30% | 0% | 45% | 100% | 4% | 11% | 27% | 100% | 16% | 13%
7 | Cc1cc(-c2cccc(C(F)(F)F)c2)c(Nc2ccccc2C)nn1 | 38% | 7% | 86% | 83% | 0% | 1% | 11% | 65% | 0% | 10%
8 | Cc1ccc(Nc2nnc(C)cc2-c2cccc(C(F)(F)F)c2)c(C)c1 | 0% | 10% | 22% | 72% | 0% | 11% | 7% | 69% | 0% | 25%
9 | COc1ccccc1Nc1nnc(C)cc1-c1cccc(C(F)(F)F)c1 | 30% | 9% | 6% | 82% | 0% | 0% | 0% | 62% | 4% | 11%
10 | COc1ccc(Nc2nnc(C)cc2-c2cccc(C(F)(F)F)c2)cc1 | 27% | 13% | 44% | 100% | 5% | 89% | 2% | 100% | 55% | 28%
11 | Cc1cc(-c2cccc(C(F)(F)F)c2)c(Nc2ccccc2Cl)nn1 | 41% | 9% | 93% | 100% | 2% | 19% | 0% | 82% | 10% | 24%
12 | Cc1cc(-c2cccc(C(F)(F)F)c2)c(Nc2cccc(Cl)c2)nn1 | 38% | 3% | 63% | 100% | 0% | 5% | 0% | 100% | 12% | 7%
13 | Cc1cc(-c2cccc(C(F)(F)F)c2)c(Nc2cccc(Br)c2)nn1 | 30% | 14% | 17% | 100% | 0% | 0% | 0% | 100% | 0% | 0%
14 | Cc1cc(-c2cccc(C(F)(F)F)c2)c(Nc2ccc(Br)cc2)nn1 | 45% | 26% | 36% | 63% | 15% | 26% | 14% | 59% | 54% | 13%
15 | Cc1cc(-c2cccc(C(F)(F)F)c2)c(Nc2ccc(OC(F)(F)F)cc2)nn1 | 26% | 0% | 50% | 83% | 0% | 35% | 5% | 65% | 35% | 21%
16 | Cc1cc(-c2cccc(C(F)(F)F)c2)c(NCc2ccccc2)nn1 | 27% | 0% | 30% | 86% | 0% | 23% | 7% | 83% | 4% | 8%
17 | Cc1ccc(CNc2nnc(C)cc2-c2cccc(C(F)(F)F)c2)cc1 | 2% | 16% | 20% | 74% | 78% | 54% | 64% | 34% | 31% | 0%
18 | COc1ccc(CNc2nnc(C)cc2-c2cccc(C(F)(F)F)c2)cc1 | 18% | 0% | 14% | 84% | 22% | 8% | 0% | 51% | 2% | 0%
19 | Cc1cc(-c2cccc(C(F)(F)F)c2)c(NCc2ccccc2F)nn1 | 44% | 24% | 49% | 81% | 0% | 24% | 0% | 77% | 8% | 10%
